For data set [1] the following is noted: ref Marsh and Phil 1990; cited from earlier work.
In data set [2] the test system is rod and olfactory CNG channels. As to the kind of experiment: Comparison of DAG analogues on cloned CNG channels. The class given is biochemical. The conditions noted are these: data not shown.
The target in data set [3] is T1, CHM 11 rod/olfactory chimeric CNG channel (Bos taurus / Rattus norvegicus, UniProt Q00194+Q00195).
T1 sequence (Q00194 1-690): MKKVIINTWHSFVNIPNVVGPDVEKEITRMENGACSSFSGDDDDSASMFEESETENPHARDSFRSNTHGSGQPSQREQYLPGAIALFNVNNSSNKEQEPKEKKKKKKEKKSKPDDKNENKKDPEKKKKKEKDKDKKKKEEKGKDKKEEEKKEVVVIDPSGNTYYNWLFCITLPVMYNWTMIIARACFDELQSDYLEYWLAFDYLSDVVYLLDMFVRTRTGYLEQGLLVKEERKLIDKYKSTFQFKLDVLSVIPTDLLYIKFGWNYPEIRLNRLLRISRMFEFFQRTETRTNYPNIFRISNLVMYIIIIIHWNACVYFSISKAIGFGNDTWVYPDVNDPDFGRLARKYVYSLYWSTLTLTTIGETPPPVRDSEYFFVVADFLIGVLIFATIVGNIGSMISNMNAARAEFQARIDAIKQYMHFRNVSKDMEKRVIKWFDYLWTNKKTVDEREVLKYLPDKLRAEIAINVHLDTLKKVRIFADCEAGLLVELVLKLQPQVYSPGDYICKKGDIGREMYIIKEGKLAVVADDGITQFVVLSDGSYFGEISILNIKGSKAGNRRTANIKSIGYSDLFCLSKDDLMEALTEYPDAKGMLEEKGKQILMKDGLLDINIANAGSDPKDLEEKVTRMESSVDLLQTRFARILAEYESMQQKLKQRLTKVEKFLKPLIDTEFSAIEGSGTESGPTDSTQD
T1 sequence (Q00195 1-664): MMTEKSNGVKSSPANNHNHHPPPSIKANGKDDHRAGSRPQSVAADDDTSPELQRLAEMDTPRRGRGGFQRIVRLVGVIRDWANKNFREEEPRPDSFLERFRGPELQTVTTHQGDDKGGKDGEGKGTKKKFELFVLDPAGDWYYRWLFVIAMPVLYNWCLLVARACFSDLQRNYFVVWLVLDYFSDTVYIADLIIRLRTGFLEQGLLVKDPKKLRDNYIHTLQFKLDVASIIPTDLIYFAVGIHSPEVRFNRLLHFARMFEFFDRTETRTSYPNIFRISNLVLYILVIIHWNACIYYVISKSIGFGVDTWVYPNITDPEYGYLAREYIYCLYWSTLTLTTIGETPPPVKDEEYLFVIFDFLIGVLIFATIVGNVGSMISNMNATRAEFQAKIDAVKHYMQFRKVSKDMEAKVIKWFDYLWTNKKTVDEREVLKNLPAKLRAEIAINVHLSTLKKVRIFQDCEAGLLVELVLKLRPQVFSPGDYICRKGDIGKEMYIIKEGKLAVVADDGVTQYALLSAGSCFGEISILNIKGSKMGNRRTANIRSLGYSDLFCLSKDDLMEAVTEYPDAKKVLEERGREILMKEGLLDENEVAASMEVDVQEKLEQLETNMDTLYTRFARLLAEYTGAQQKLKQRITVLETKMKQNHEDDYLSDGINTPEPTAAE
As to the kind of experiment: DAG dose-response on chimera CHM11, inside-out patches from Xenopus oocytes. It counts as biochemical, bovine/rat. The conditions noted are these: saturating 2 mM cGMP, five patches. In outline: (§1)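 Chimera cRNA injected into Xenopus oocytes, held at 15°C overnight then 18°C for 1–10 d; vitelline membrane removed. […] 1,2-DiC8 from DMSO stock added stepwise to bath (0.05–48 μM; DMSO <1.2%). Leak-subtracted currents; Hill fit to averaged data, scaled to maximal inhibition.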

The target in data set [4] is T2, bovine rod CNG channel (CNG1, α homomultimer) (Bos taurus, UniProt Q00194).
T2 sequence (Q00194 1-690): T1 sequence (Q00194 1-690)
It counts as biochemical.

The target of data set [5] is T3, mutant rod CNG channel H468Q (H468Q and A483V), α homomultimer (Bos taurus, UniProt Q00194, A483V/H468Q).
T3 sequence (Q00194 1-690 H468Q/A483V): T1 sequence (Q00194 1-690) with H468Q, A483V
The class given is biochemical, bovine.

Data set [6] concerns the target T4, CHM 13 rod/olfactory chimeric CNG channel (Bos taurus / Rattus norvegicus, UniProt Q00194+Q00195).
T4 sequence (Q00194 1-690): T1 sequence (Q00194 1-690)
T4 sequence (Q00195 1-664): T1 sequence (Q00195 1-664)
As to the kind of experiment: DAG dose-response on chimera CHM13, inside-out patches from Xenopus oocytes. It counts as biochemical, bovine/rat. The conditions noted are these: saturating 2 mM cGMP, six patches. In outline:
as §1

Data set [7] concerns the target T5, CHM 3 rod/olfactory chimeric CNG channel (Bos taurus / Rattus norvegicus, UniProt Q00194+Q00195).
T5 sequence (Q00194 with tags, fused parts or gaps): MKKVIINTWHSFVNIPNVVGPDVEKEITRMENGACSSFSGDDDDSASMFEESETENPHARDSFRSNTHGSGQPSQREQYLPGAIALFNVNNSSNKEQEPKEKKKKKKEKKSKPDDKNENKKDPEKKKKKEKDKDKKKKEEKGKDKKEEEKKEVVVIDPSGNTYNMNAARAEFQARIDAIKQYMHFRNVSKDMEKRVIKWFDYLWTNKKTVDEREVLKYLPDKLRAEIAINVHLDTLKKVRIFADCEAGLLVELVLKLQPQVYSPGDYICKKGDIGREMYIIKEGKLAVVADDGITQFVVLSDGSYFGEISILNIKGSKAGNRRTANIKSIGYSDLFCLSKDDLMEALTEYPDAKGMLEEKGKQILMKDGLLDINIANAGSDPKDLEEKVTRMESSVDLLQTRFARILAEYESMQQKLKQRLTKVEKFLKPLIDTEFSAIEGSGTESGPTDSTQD
T5 sequence (Q00195 147-381): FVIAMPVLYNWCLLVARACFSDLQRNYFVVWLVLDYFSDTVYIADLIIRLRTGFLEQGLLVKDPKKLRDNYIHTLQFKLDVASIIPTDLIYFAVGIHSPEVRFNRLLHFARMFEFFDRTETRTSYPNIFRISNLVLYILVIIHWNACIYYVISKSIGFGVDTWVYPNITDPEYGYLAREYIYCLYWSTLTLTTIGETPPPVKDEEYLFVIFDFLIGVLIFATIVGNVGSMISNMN
As to the kind of experiment: DAG dose-response on chimera CHM3, inside-out patches from Xenopus oocytes. It counts as biochemical, bovine/rat. The conditions noted are these: saturating 2 mM cGMP, 4 patches. The method in brief:
as §1

The target of data set [8] is T6, rat olfactory CNG channel (CNG2, α homomultimer) (Rattus norvegicus, UniProt Q00195).
T6 sequence (Q00195 1-664): T1 sequence (Q00195 1-664)
It counts as biochemical.

Data set [9] concerns the target T7, mouse olfactory CNG channel (Mus musculus, UniProt Q62398).
T7 sequence (Q62398 1-664): T1 sequence (Q00195 1-664) with P50S, Q69R, V77I, D115G, G118D, V297A, D611E, T661A, A662V
As to the kind of experiment: Single-channel recording of olfactory channel with DAG. The class given is biochemical. The conditions noted are these: +80 mV, saturating cGMP, with and without DAG. In outline: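 Three to five continuous 1-s records per condition, filtered at 5 kHz and sampled at 25 kHz. Amplitude histograms from full records were fit with Gaussians to obtain mean single-channel current.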

For data set [10], the system named is CNG channels. The conditions noted are these: ref Fodor et al. 1997; cited from earlier work.

Where a chain is given by its changes, count along the chain named. pEC50, pIC50: −log10 of the molar value. Where two headings read alike, the source gives them in different places.

Consider `CCCCCCCC(=O)OC[C@H](COP(=O)([O-])OCC[N+](C)(C)C)OC(=O)CCCCCCC` [1,2-dioctanoyl phosphatidylcholine], for which, in data set [1], the critical micelle concentration is 270 µM.
On to `CCCCCCCC(=O)OCC(O)COC(=O)CCCCCCC` [1,3-DiC8], for which the “effectiveness of inhibition relative to 1,2-DiC8” value in data set [2] is reported as “just as effective as 1,2-DiC8”.
`CCCCCCCC(=O)OC[C@H](CO)OC(=O)CCCCCCC` [DAG, 1,2-dioctanoyl-sn-glycerol]: the “Hill coefficient n of DAG inhibition” value in [3] worked out at 1.6; in [4] (low cGMP (~30 μM), single patch) it was 1.3; in [4] (saturating 2 mM cGMP), 1.7; in data set [6], 2.8; in [7], 1.6; in [8] (low cGMP (1.5 μM), single patch), 1.4. Further, the “Hill coefficient n of DAG inhibition” value in data set [8] (saturating 100 μM cGMP) was determined as 1.4. The figures for the “factor of increase of cGMP K1/2” value in data set [4] (0.5 μM DAG) and in data set [8] (0.5 μM DAG) were 3.2 and 2.2, respectively. Further, the “reduction in the maximal current with DAG” value in [4] (0.5 μM DAG, cGMP dose-response) stood at 29%; in data set [8] (0.5 μM DAG, cGMP dose-response), 3%. The pIC50 in [4] (IC50 for DAG inhibition, saturating 2 mM cGMP, 11 patches) is 6.08; in data set [5], 6.48. Besides, in data set [4] (saturating 2 mM cGMP), the “DAG concentration completely suppressing cGMP-activated currents” value was about 3 µM. The “INmax (maximal inhibition by DAG)” value came to 100% in [4] (saturating 2 mM cGMP) and 31% in data set [8] (saturating 100 μM cGMP). For the same compound, the “single-channel amplitude with DAG” value in data set [5] (+80 mV, saturating cGMP, with and without 0.25 μM DAG, patch with two channels) is given as 2.1 pA; in data set [9], 3.2 pA. Moreover, in [5] (saturating cGMP), the “extent of inhibition by DAG” value is “fully inhibited”. Besides, the “inhibition of cGMP-activated current by DAG” value in [8] (0.5 μM DAG, saturating 100 μM cGMP) is listed as “small effect”. For the same compound, in data set [8] (saturating (100 μM) cGMP, DAG as high as 12 μM), the “suppression of cGMP-activated currents at high DAG” value is listed as “only partial suppression”. Besides, in data set [8] (saturating cGMP, rod vs olfactory), the “difference between DAG IC50 of rod and olfactory channel” value is recorded as “approximately a fourfold difference”.
Consider `Nc1nc2c(ncn2[C@@H]2O[C@@H]3COP(=O)(O)O[C@H]3[C@H]2O)c(=O)[nH]1` [cGMP], for which the pEC50 in [8] (read-out: K1/2 for activation by cGMP, with 0.5 μM DAG, +100 mV, single patch) is 5.40. In addition, the “Hill coefficient n of cGMP activation” value in data set [8] (with 0.5 μM DAG) and in [8] (without DAG) was 2.8 throughout.
As for `CCCCNc1ccc(C(=O)OCCN(C)C)cc1` [tetracaine], the “Hill coefficient of inhibition” value in data set [10] is on record as about 1.
